Experimental data published in ChEMBL document CHEMBL1142292, “Synthesis and biological activity of novel peptide mimetics as melanocortin receptor agonists” (Bioorg Med Chem Lett, 2008).

What was measured:
Melanocortin receptor 3 [1] = molecular target: T1, Melanocortin receptor 3 (Homo sapiens, UniProt P41968); assay: Displacement of europium labeled NDP-alpha-MSH from human MC3 receptor expressed in HEK293 cells; format: cell-based
How it was run: (§1)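 HEK293 cells stably transfected with each human receptor subtype; competing unlabeled ligands displace a constant concentration of europium-labeled NDP-α-MSH, read by time-resolved fluorometry; IC50 and Ki calculated.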

Melanocortin receptor 4 [2] = molecular target: T2, Melanocortin receptor 4 (Homo sapiens, UniProt P32245); assay: Displacement of europium labeled NDP-alpha-MSH from human MC4 receptor expressed in HEK293 cells; format: cell-based; how it was run: as §1
T2 sequence (P32245 whole entry): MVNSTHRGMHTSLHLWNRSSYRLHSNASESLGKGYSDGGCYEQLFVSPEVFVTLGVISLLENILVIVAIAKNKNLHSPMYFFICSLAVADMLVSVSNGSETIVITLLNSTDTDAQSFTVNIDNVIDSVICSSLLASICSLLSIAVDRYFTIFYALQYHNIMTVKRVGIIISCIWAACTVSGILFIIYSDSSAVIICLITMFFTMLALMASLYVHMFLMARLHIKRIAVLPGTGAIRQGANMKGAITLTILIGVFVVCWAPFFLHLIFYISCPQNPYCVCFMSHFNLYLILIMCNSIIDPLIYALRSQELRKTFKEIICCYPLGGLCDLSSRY

[3] = molecular target: T3, Melanocyte-stimulating hormone receptor (Homo sapiens, UniProt Q01726); assay: Agonist activity at human MC1 receptor expressed in HEK293 cells; format: functional, cell-based
T3 sequence (Q01726 whole entry): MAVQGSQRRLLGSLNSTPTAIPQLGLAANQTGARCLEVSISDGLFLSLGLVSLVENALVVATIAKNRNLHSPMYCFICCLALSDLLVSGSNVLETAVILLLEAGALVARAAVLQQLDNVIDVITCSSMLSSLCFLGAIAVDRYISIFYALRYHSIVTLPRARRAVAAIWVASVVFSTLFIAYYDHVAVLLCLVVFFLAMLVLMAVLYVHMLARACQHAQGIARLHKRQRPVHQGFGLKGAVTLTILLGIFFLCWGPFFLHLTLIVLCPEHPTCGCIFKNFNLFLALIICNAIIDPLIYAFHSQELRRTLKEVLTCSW
How it was run: (§2)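 HEK293 cells stably transfected with the receptor subtype and a CRE-luciferase reporter; cells assayed in 96-well format for luciferase activity. Response expressed as percent of maximal activity (Emax) of NDP-MSH (MT-I) reference agonist.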

Melanocortin receptor 3 [4] = molecular target: T1, Melanocortin receptor 3; assay: Agonist activity at human MC3 receptor expressed in HEK293 cells; format: functional, cell-based; how it was run: as §2
Melanocortin receptor 4 [5] = molecular target: T2, Melanocortin receptor 4; assay: Agonist activity at human MC4 receptor expressed in HEK293 cells; format: functional, cell-based; how it was run: as §2
[6] = molecular target: T3, Melanocyte-stimulating hormone receptor; assay: Displacement of europium labeled NDP-alpha-MSH from human MC1 receptor expressed in HEK293 cells; format: cell-based; how it was run: as §1

T1 sequence (P41968 whole entry): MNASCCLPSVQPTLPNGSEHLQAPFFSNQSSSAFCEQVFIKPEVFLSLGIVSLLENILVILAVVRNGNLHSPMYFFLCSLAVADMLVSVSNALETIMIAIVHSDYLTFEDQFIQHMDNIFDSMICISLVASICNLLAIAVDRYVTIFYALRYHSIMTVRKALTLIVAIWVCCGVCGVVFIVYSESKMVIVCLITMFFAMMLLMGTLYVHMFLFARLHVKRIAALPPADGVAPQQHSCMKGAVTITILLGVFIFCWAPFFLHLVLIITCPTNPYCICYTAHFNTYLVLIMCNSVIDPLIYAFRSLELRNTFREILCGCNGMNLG

Row | Ki (Melanocortin receptor 3 [1]) | Ki (Melanocortin receptor 4 [2]) | EC50 [3] | EC50 (Melanocortin receptor 3 [4]) | EC50 (Melanocortin receptor 4 [5]) | Ki [6] | SMILES
1 | 9.1 µM | 6.7 µM | > 25 µM | > 15 µM | > 50 µM |  | N=C(N)NCCC[C@H](CC1CCCCC1)NC(=O)[C@H](N)Cc1ccc(F)cc1
2 | > 100 µM | > 25 µM | > 50 µM | > 25 µM | > 50 µM | > 100 µM | N=C(N)NCCC[C@H](NC(=O)[C@H](N)Cc1ccc(F)cc1)C(=O)N1CCCCC1
3 | 3.5 µM | 4.2 µM |  | > 100 µM | > 100 µM | > 25 µM | NC(N)=NCCC[C@H](Cc1ccccc1)NC(=O)[C@H](N)Cc1ccc(F)cc1
4 | 4.5 µM | > 50 µM | > 25 µM | > 50 µM | > 25 µM | > 25 µM | N[C@H](Cc1ccc(F)cc1)C(=O)NCCC(Cn1cncn1)C1CCCCC1 (some centres undefined)
5 | 2.3 µM | 0.023 µM | 2 µM | 0.23 µM | 0.016 µM | > 10 µM | N[C@H](Cc1ccc(Cl)cc1)C(=O)N1CCC(Cn2cncn2)(C2CCCCC2)CC1
6 | > 100 µM | > 100 µM | > 50 µM | > 100 µM | > 100 µM | > 100 µM | NC(N)=NCCC[C@@H](CN1CCCCC1)NC(=O)[C@H](N)Cc1ccc(F)cc1
